Reference: ChEMBL document CHEMBL4152206, “Design, synthesis, cytotoxicity and mechanism of novel dihydroartemisinin-coumarin hybrids as potential anti-cancer agents” (Eur J Med Chem, 2018)
The source made the active and inactive calls. No cut-off for these calls is given here.

Assays:
HT-29 [1] = assay: Cytotoxicity against human HT-29 cells after 96 hrs under hypoxic condition by MTT assay; assay type: functional, cell-based; details: Homo sapiens, HT-29, 96 h; read-out: IC50
Outline: (§1)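 MTT viability assay in HT-29 (high CA IX) and MDA-MB-231 (normal CA IX) cells under normoxic and hypoxic conditions; IC50 values reported.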

HT-29 [2] = assay: Cytotoxicity against human HT-29 cells after 96 hrs under normoxic condition by MTT assay; assay type: functional, cell-based; details: Homo sapiens, HT-29, 96 h; read-out: IC50; outline: as §1
MDA-MB-231 [3] = assay: Cytotoxicity against human MDA-MB-231 cells after 96 hrs under hypoxic condition by MTT assay; assay type: functional, cell-based; details: Homo sapiens, MDA-MB-231, 96 h; read-out: IC50; outline: as §1
MDA-MB-231 [4] = assay: Cytotoxicity against human MDA-MB-231 cells after 96 hrs under normoxic condition by MTT assay; assay type: functional, cell-based; details: Homo sapiens, MDA-MB-231, 96 h; read-out: IC50; outline: as §1
HT-29 [5] = assay: Cell cycle arrest in human HT-29 cells assessed as accumulation at G0/G1 phase at 2.5 uM after 48 hrs by RNase/propidium iodide staining-based flow cytometric analysis (reference value: 70.48%); assay type: functional
HT-29 [6] = assay: Cell cycle arrest in human HT-29 cells assessed as accumulation at G0/G1 phase at 5 uM after 48 hrs by RNase/propidium iodide staining-based flow cytometric analysis (reference value: 70.48%); assay type: functional
HT-29 [7] = assay: Cell cycle arrest in human HT-29 cells assessed as accumulation at G0/G1 phase at 10 uM after 48 hrs by RNase/propidium iodide staining-based flow cytometric analysis (reference value: 70.48%); assay type: functional
HT-29 [8] = assay: Cell cycle arrest in human HT-29 cells assessed as accumulation at G0/G1 phase at 20 uM after 48 hrs by RNase/propidium iodide staining-based flow cytometric analysis (reference value: 70.48%); assay type: functional
HT-29 [9] = assay: Induction of morphological changes in human HT-29 cells assessed as reduction in cell volume after 96 hrs; assay type: functional, cell-based
HT-29 [10] = assay: Induction of morphological changes in human HT-29 cells assessed as reduction in cell number after 96 hrs; assay type: functional, cell-based
HT-29 [11] = assay: Cell cycle arrest in human HT-29 cells assessed as accumulation at sub-G1 phase at 10 uM by RNase/propidium iodide staining-based flow cytometric analysis; assay type: functional; details: TDE = time-dependent effect
Outline: (§2)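 HT-29 cells exposed to 10 µM for different times (up to 72 h); sub-G1 fraction measured by flow cytometry.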

HT-29 [12] = assay: Cell cycle arrest in human HT-29 cells assessed as accumulation at sub-G1 phase at 10 uM after 48 to 72 hrs by RNase/propidium iodide staining-based flow cytometric analysis; assay type: functional; outline: as §2
HT-29 [13] = assay: Induction of apoptosis in human HT-29 cells assessed as early apoptotic cells at 2.5 uM after 48 hrs by Annexin V-FITC/propidium iodide staining-based flow cytometric analysis (reference value: 0.07%); assay type: functional
HT-29 [14] = assay: Induction of apoptosis in human HT-29 cells assessed as early apoptotic cells at 5 uM after 48 hrs by Annexin V-FITC/propidium iodide staining-based flow cytometric analysis (reference value: 0.07%); assay type: functional
HT-29 [15] = assay: Induction of apoptosis in human HT-29 cells assessed as early apoptotic cells at 10 uM after 48 hrs by Annexin V-FITC/propidium iodide staining-based flow cytometric analysis (reference value: 0.07%); assay type: functional
HT-29 [16] = assay: Induction of mitochondrial membrane potential loss in human HT-29 cells at 20 uM measured after 3 hrs by Rh123 dye-based flow cytometric analysis; assay type: functional, cell-based
Outline: (§3)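 HT-29 cells exposed to 20 µM for different times, stained with Rh123 for 40 min, trypsinised (0.25%), washed three times in PBS; mitochondrial membrane potential read by flow cytometry.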

HT-29 [17] = assay: Antimigratory activity in human HT-29 cells after 72 hrs by wound healing assay; assay type: functional, cell-based
Outline: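 HT-29 cells plated 48 h before scratching; treated with 0, 0.31, 0.63, 1.25, 2.5 and 5 µM under normoxia; wound imaged by inverted microscope at 0 h and 72 h.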

HT-29 [18] = assay: Antimigratory activity in human HT-29 cells at 1.25 to 2.5 uM after 24 hrs by transwell assay; assay type: functional, cell-based
HT-29 [19] = assay: Growth inhibition of human HT-29 cells pretreated with 10 uM liproxstatin-1 for 1 hr followed by 10 uM compound addition and measured after 72 hrs by MTT assay; assay type: functional, cell-based
[20] = target: Carbonic anhydrase 9 (Homo sapiens) (UniProt Q16790); assay: Inhibition of carbonic anhydrase 9 in human HT-29 cells assessed as induction of cellular pH decrease at 10 uM after 24 hrs by BCECF-AM staining-based flow cytometric analysis; assay type: cell-based
Outline: (§4)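 Intracellular pH in HT-29 cells exposed to 10 µM for 0, 3, 12 and 24 h: stained 40 min with BCECF-AM, trypsinised (0.25%), PBS-washed, fluorescence read by flow cytometry.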

[21] = target: Carbonic anhydrase 9 (Homo sapiens) (UniProt Q16790); assay: Inhibition of carbonic anhydrase 9 in human HT-29 cells assessed as induction of cellular pH decrease at 10 uM after 3 to 12 hrs by BCECF-AM staining-based flow cytometric analysis; assay type: cell-based; outline: as §4
HT-29 [22] = assay: Cell cycle arrest in human HT-29 cells assessed as accumulation at sub-G1 phase at 10 uM up to 48 hrs by RNase/propidium iodide staining-based flow cytometric analysis; assay type: functional; outline: as §2
HT-29 [23] = assay: Induction of mitochondrial membrane potential loss in human HT-29 cells at 20 uM measured measured until 24 hrs by Rh123 dye-based flow cytometric analysis; assay type: functional, cell-based; outline: as §3
HT-29 [24] = assay: Induction of ferroptosis in human HT-29 cells at 10 uM after 72 hrs by MTT assay; assay type: functional, cell-based
HT-29 [25] = assay: Growth inhibition of human HT-29 cells pretreated with 5 to 40 uM liproxstatin-1 for 1 hr followed by 10 uM compound addition and measured after 48 hrs by MTT assay

## Cc1c(Cl)c(=O)oc2cc(OCCn3cc(CO[C@H]4O[C@@H]5O[C@@]6(C)CC[C@H]7[C@H](C)CC[C@@H]([C@H]4C)[C@@]57OO6)nn3)ccc12
HT-29 [1]
  IC50: 0.17 µM
HT-29 [2]
  IC50: 1.88 µM
MDA-MB-231 [3]
  IC50: 7.51 µM
MDA-MB-231 [4]
  IC50: 18.4 µM
HT-29 [5]
  Activity: 72.28%
HT-29 [6]
  Activity: 76.53%
HT-29 [7]
  Activity: 75.45%
HT-29 [8]
  Activity: 82.22%
HT-29 [9]
  Activity: Dose-dependent effect
HT-29 [10]
  Activity: Dose-dependent effect
HT-29 [11]
  Activity: Tde
HT-29 [12]
  Activity: <=60%
HT-29 [13]
  Activity: 1.7%
HT-29 [14]
  Activity: 4.8%
HT-29 [15]
  Activity: 14.9%
HT-29 [16]
  Activity: Active
HT-29 [17]
  Activity: Dose-dependent effect
HT-29 [18]
  Activity: Active
HT-29 [19]
  growth inhibition (GI): inactive
[20]
  inhibition: Active
[21]
  inhibition: Active
HT-29 [22]
  Activity: inactive
HT-29 [23]
  Activity: inactive
HT-29 [24]
  Activity: Active
HT-29 [25]
  growth inhibition (GI): inactive

## Cc1c(Cl)c(=O)oc2cc(OCCO[C@H]3O[C@@H]4O[C@@]5(C)CC[C@H]6[C@H](C)CC[C@@H]([C@H]3C)[C@@]46OO5)ccc12
HT-29 [1]
  IC50: 7.02 µM
HT-29 [2]
  IC50: 23.9 µM
MDA-MB-231 [3]
  IC50: 5.36 µM
MDA-MB-231 [4]
  IC50: 18 µM

## Cc1c(Cl)c(=O)oc2cc(OCCn3cc(CCO[C@H]4O[C@@H]5O[C@@]6(C)CC[C@H]7[C@H](C)CC[C@@H]([C@H]4C)[C@@]57OO6)nn3)ccc12
HT-29 [1]
  IC50: 2.37 µM
HT-29 [2]
  IC50: 5.28 µM
MDA-MB-231 [3]
  IC50: 7.24 µM
MDA-MB-231 [4]
  IC50: 7.53 µM

## Cc1cc(=O)oc2cc(-n3cc(CO[C@H]4O[C@@H]5O[C@@]6(C)CC[C@H]7[C@H](C)CC[C@@H]([C@H]4C)[C@@]57OO6)nn3)ccc12
HT-29 [1]
  IC50: 5.09 µM
HT-29 [2]
  IC50: 10.8 µM
MDA-MB-231 [3]
  IC50: 49.8 µM
MDA-MB-231 [4]
  IC50: 21.5 µM

## Cc1cc(=O)oc2cc(OCCCn3cc(CCO[C@H]4O[C@@H]5O[C@@]6(C)CC[C@H]7[C@H](C)CC[C@@H]([C@H]4C)[C@@]57OO6)nn3)ccc12
HT-29 [1]
  IC50: 0.11 µM
HT-29 [2]
  IC50: 6.87 µM
MDA-MB-231 [3]
  IC50: 14.4 µM
MDA-MB-231 [4]
  IC50: 72.2 µM

## Cc1cc(=O)oc2cc(-n3cc(CCO[C@H]4O[C@@H]5O[C@@]6(C)CC[C@H]7[C@H](C)CC[C@@H]([C@H]4C)[C@@]57OO6)nn3)ccc12
HT-29 [1]
  IC50: 10.9 µM
HT-29 [2]
  IC50: 8.95 µM
MDA-MB-231 [3]
  IC50: 9.96 µM
MDA-MB-231 [4]
  IC50: 3.78 µM

## C[C@H]1[C@@H](OCCc2cn(-c3ccc4c(C(F)(F)F)cc(=O)oc4c3)nn2)O[C@@H]2O[C@@]3(C)CC[C@H]4[C@H](C)CC[C@@H]1[C@@]24OO3
HT-29 [1]
  IC50: 10.3 µM
HT-29 [2]
  IC50: 6.07 µM
MDA-MB-231 [3]
  IC50: 95.7 µM
MDA-MB-231 [4]
  IC50: 1.85 µM

## Cc1c(Cl)c(=O)oc2cc(OCCCn3cc(CCO[C@H]4O[C@@H]5O[C@@]6(C)CC[C@H]7[C@H](C)CC[C@@H]([C@H]4C)[C@@]57OO6)nn3)ccc12
HT-29 [1]
  IC50: 1.68 µM
HT-29 [2]
  IC50: 1.19 µM
MDA-MB-231 [3]
  IC50: 6.07 µM
MDA-MB-231 [4]
  IC50: 31 µM

## Cc1c(C)c2ccc(OCCO[C@H]3O[C@@H]4O[C@@]5(C)CC[C@H]6[C@H](C)CC[C@@H]([C@H]3C)[C@@]46OO5)cc2oc1=O
HT-29 [1]
  IC50: 57.2 µM
HT-29 [2]
  IC50: 12.8 µM
MDA-MB-231 [3]
  IC50: 12.8 µM
MDA-MB-231 [4]
  IC50: 57.2 µM
